The subject of series [1] is HeLa. The experiment in a line: Anticlonogenic activity against human HeLa cells treated for 24 hrs measured after 2 weeks by crystal violet staining based inverted microscopic method. It is filed as functional, cell-based. An outline of the steps:
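HeLa cells seeded at 500 per well, exposed to compound 24 h, then grown 2 weeks at 37 °C, 5% CO₂. Washed with PBS, methanol-fixed 15 min, stained 0.1% crystal violet 10 min; colonies of more than 50 cells counted under inverted microscope to give inhibition rate.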

The test system of series [2] is HeLa. The experiment in a line: Anti-invasive activity against human HeLa cells at 1 uM after 24 hrs using crystal violet staining by inverted microscopic based transwell chamber assay. The series is classed as functional, cell-based. In short, it runs like this:
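Transwell chambers, 8 μm pore, upper side precoated with Matrigel. 1×10⁵ HeLa cells seeded with compound (1 μM) in RPMI1640 with 1% FBS; lower chamber 10% FBS as chemoattractant. After 24 h at 37 °C, non-invaded cells swabbed off; membranes methanol-fixed 10 min, stained 0.5% crystal violet, counted microscopically.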

Series [3] can be described thus: Antiproliferative activity against human ES2 cells after 48 hrs by MTT assay. The note with it: ES-2, 48 h. It is filed as functional, cell-based. An outline of the steps:
(§1)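 Cells grown in RPMI1640 with 10% FBS at 37 °C, 5% CO₂; plated 5000 per well, 4 h attachment, then exposed to a range of compound concentrations for 48 h. 0.5% MTT added for 4 h, formazan dissolved in DMSO, absorbance read at 570 nm.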
In general terms: Tetrazolium dyes change colour on reduction, which living cells bring about.

Series [4] has as its target Matrix metalloproteinase-9 (Homo sapiens, UniProt P14780). The experiment in a line: Inhibition of recombinant human MMP9 (Phe107 to Pro449 residues) expressed in Escherichia coli preincubated for 45 mins followed by […] substrate addition by fluorescence assay. An outline of the steps: (§2)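 Fluorometric kit assay: enzyme added to assay buffer equilibrated to 37 °C, then inhibitor (NNGH as kit control) added and preincubated 45 min at 37 °C; fluorogenic substrate added to start reaction; fluorescence read at Ex/Em 328/420 nm.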

Series [5] concerns Thoracic aorta. The series can be described thus: Anti-angiogenic activity against Sprague-Dawley rat thoracic aorta assessed as reduction in microvessel outgrowth arising fron aortic rings at 5 uM after 6 days by inverted microscopic method. It is filed as functional, tissue-based. An outline of the steps:
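Thoracic aortas from 6-week-old male Sprague Dawley rats, perivascular tissue removed, cut into ~1 mm rings and embedded in Matrigel-coated wells. Rings treated with compound at 5 μM, vehicle control included, 6 days at 37 °C, 5% CO₂. Microvessel outgrowth imaged by inverted microscope; inhibition rate counted.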

Series [6] concerns MDA-MB-231. The experiment in a line: Antiproliferative activity against human MDA-MB-231 cells after 48 hrs by MTT assay. It is filed as functional, cell-based. The note with it: MDA-MB-231, 48 h. An outline of the steps:
as §1

Series [7] concerns HUVEC. The experiment in a line: Anti-angiogenic activity against HUVEC assessed as reduction in tube formation at 1 uM after 8 hrs by inverted microscopic method. It is filed as functional, cell-based. The conditions noted are these: Homo sapiens. An outline of the steps:
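Matrigel-coated wells gelled 30 min at 37 °C, 5% CO₂; 1×10⁵ HUVECs per well seeded in growth medium together with compound at 1 μM, vehicle control included. Incubated 8 h at 37 °C, 5% CO₂; capillary-like tube networks imaged under inverted microscope and quantified.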

The test system of series [8] is MCF7. The series can be described thus: Antiproliferative activity against human MCF7 cells after 48 hrs by MTT assay. The series is classed as functional, cell-based. The note with it: MCF7, 48 h. In short, it runs like this:
as §1

Series [9] has as its target 72 kDa type IV collagenase (Homo sapiens, UniProt P08253). The series can be described thus: Inhibition of recombinant human MMP2 catalytic domain (Tyr110 to Asp452 residues) preincubated for 45 mins followed by […] substrate addition by fluorescence assay. An outline of the steps: as §2
The test system of series [10] is K562. The series can be described thus: Antiproliferative activity against human K562 cells after 48 hrs by MTT assay. The series is classed as functional, cell-based. The note with it: K562, 48 h. An outline of the steps: as §1
A short description of series [11]: Cytotoxicity against HUVEC after 48 hrs by MTT assay. It is filed as cell-based. The conditions noted are these: human, HUVEC cells. An outline of the steps: as §1
Series [12] concerns HeLa. The experiment in a line: Nitric oxide releasing activity in human HeLa cells assessed as nitrite accumulation at 100 uM after 5 hrs by Griess reagent based colorimetric assay. The series is classed as ADME, cell-based. In short, it runs like this: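 HeLa cells (1×10⁵ per well) incubated 5 h with compound at 100 μM. Cell-free supernatant mixed 1:1 with Griess reagent for 10 min; absorbance at 540 nm; nitrite quantified against NaNO₂ standard curve.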

In series [13] the test system is HeLa. The experiment in a line: Antiproliferative activity against human HeLa cells after 48 hrs by MTT assay. It is filed as functional, cell-based. An outline of the steps:
as §1

For series [14], the system named is A549. The series can be described thus: Antiproliferative activity against human A549 cells after 48 hrs by MTT assay. The series is classed as functional, cell-based. The note with it: A549, 48 h. An outline of the steps: as §1
The subject of series [15] is H22. The experiment in a line: Antitumor activity against […] xenografted in Kunming mouse assessed as increase in mouse survival rate at 100 mg/kg/day, ig once daily for 10 days relative to control. The series is classed as functional. An outline of the steps:
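Female Kunming mice (20±2 g, 4–6 weeks), randomized 10 per group, were inoculated subcutaneously with H22 cells (4 × 10⁷/mL) on day 0. Dosing was intragastric, once daily for ten days, with a PBS/5% DMSO vehicle group and a positive-control group. Body weight was recorded before each dose, and survival was checked daily. Mean survival time was compared with vehicle.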

The subject of series [16] is HeLa. The series can be described thus: Antimigratory activity against human HeLa cells at 1 uM after 24 hrs using crystal violet staining by inverted microscopic based transwell chamber assay. It is filed as functional, cell-based. In short, it runs like this: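 Uncoated Transwell chambers, 8 μm pore. 5×10⁴ HeLa cells seeded in upper chamber with compound (1 μM) in RPMI1640 containing 1% FBS; 10% FBS below as chemoattractant. 24 h at 37 °C; upper-side cells removed, membrane methanol-fixed 10 min, 0.5% crystal violet stained, migrated cells counted under inverted microscope.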

Series [17] relates to Mus musculus. The series can be described thus: Toxicity in Kunming mouse xenografted with […] assessed as increase in body weight at 100 mg/kg/day, ig once daily for 10 days. The series is classed as organism-based. The note with it: in vivo, po, 240 h. An outline of the steps:
(§3)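 Female Kunming mice (20±2 g, 4–6 weeks), 10 per group, inoculated subcutaneously with H22 cells (4×10⁷/mL) on day 0. Compound 100 mg/kg/day given intragastrically once daily for 10 days; vehicle PBS with 5% DMSO. Body weight recorded before each dose; survival monitored daily.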
A general note: Xenograft models place foreign cells or tissue in a host animal.

In series [18] the test system is Mus musculus. The series can be described thus: Toxicity in Kunming mouse xenografted with […] assessed as decrease in body weight at 100 mg/kg/day, ig once daily for 10 days. It is filed as organism-based. The conditions noted are these: in vivo, po, 240 h. In short, it runs like this:
as §3

In series [19] the test system is HeLa. The experiment in a line: Antimigratory activity against human HeLa cells assessed as reduction in wound closure at 1 uM by inverted microscopic method. It is filed as functional, cell-based. The conditions noted are these: TDE = time-dependent effect. An outline of the steps: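 2×10⁵ HeLa cells per well grown to confluence; pipette tip scratch made, cells treated with 1 μM compound and allowed to migrate; wound imaged by inverted microscope at 0, 12, 24 and 48 h, wound closure quantified.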

Calls of active or inactive are those of the source. The rule behind the calls is not given here.

Chain of 72 kDa type IV collagenase (P08253 whole entry, the tested form may be a part): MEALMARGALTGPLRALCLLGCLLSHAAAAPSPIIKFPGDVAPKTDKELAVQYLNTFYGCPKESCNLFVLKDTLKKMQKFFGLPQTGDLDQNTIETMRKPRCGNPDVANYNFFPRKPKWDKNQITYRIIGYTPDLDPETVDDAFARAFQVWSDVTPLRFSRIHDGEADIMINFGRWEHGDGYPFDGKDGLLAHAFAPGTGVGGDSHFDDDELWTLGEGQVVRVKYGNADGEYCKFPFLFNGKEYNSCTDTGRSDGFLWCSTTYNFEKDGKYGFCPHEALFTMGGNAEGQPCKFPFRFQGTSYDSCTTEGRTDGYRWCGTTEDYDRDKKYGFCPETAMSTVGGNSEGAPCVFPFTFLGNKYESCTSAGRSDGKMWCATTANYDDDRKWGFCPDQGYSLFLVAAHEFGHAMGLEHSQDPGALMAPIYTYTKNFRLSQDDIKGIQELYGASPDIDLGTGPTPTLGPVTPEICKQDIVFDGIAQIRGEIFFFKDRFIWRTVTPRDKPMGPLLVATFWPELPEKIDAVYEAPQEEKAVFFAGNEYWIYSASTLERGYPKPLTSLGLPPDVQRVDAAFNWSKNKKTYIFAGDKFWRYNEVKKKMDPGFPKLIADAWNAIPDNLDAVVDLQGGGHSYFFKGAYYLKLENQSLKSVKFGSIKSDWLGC
Chain of Matrix metalloproteinase-9 (P14780 whole entry): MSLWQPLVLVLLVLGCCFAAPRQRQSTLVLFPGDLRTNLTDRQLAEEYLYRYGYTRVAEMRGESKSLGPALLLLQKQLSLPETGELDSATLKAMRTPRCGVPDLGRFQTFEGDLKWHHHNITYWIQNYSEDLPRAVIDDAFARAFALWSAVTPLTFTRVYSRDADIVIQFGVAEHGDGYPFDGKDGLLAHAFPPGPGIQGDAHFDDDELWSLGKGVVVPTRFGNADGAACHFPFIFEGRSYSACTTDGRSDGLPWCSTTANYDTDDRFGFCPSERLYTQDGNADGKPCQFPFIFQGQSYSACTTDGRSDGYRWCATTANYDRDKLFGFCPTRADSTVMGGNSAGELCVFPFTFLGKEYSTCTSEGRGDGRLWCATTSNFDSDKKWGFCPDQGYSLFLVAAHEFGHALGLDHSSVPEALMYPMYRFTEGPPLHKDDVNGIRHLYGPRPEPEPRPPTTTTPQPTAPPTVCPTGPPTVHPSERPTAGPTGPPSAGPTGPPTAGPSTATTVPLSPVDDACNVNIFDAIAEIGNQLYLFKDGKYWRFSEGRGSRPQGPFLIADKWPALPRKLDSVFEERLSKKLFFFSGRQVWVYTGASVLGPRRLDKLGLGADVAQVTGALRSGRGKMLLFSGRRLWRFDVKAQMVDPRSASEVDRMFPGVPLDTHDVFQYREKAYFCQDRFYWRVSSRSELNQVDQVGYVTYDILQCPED

A word on the IC50: it is the point on the concentration scale where inhibition reaches its midpoint. As usually defined, the CC50 is the concentration at which the toxic effect on the cells reaches its halfway point. Regarding `O=C(N[C@H]1C[C@@H](C(=O)NO)N(S(=O)(=O)c2ccc(Oc3ccccc3)cc2)C1)c1cccc2no[n+]([O-])c12`, the outcome in series [1], in series [2] and in series [7] was Active. In addition, the IC50 in [3] was 8.26 µM; in series [4], 0.242 µM; in series [6], 4.19 µM; in series [8] it was 13 µM; in [9] it was 0.182 µM; in series [10], 4.58 µM. In addition, the IC50 turned out to be 7.24 µM in series [13] and 21.5 µM in series [14]. For the same compound, the outcome in series [5] was inactive. Further, in series [11], the CC50 at 48 h came to 37.2 µM. The Nitrite concentration in [12] is 27.87 µM.
Take `COc1ccc(/C=C/C(=O)N2C[C@@H](NC(=O)c3ccc4no[n+]([O-])c4c3)C[C@H]2C(=O)NO)cc1OC`: the outcome in series [1], in series [2], in [5] and in series [7] was Active. In addition, the IC50 is 14.1 µM in series [3]; 0.388 µM in series [4]; 9.81 µM in series [6]; 10.7 µM in series [8]; 0.345 µM in [9]; 4.61 µM in series [10]. Also, the results for the IC50 in series [13] and in series [14] were 6.49 µM and 13.2 µM, respectively. In series [11], this compound yielded a CC50 at 48 h of 36.3 µM. In [12], the Nitrite concentration was 33.11 µM.
With `COc1ccc(/C=C/C(=O)N2C[C@@H](NC(=O)c3cccnc3)C[C@H]2C(=O)NO)cc1OC`, the outcome in series [1], in series [15], in series [2], in series [16], in series [5] and in series [7] was Active. In addition, the IC50 is > 200 µM in series [3]; 0.36 µM in series [4]; > 200 µM in series [6]; > 200 µM in [8]; 0.266 µM in series [9]; > 200 µM in series [10]. The concentration for half-maximal inhibition (IC50) is 185 µM in series [13] and 78.2 µM in series [14]. This compound also yielded a CC50 at 48 h in series [11] of 39.8 µM. In [17], the Activity entry is “Toxic”.
In the case of `O=C(N[C@H]1C[C@@H](C(=O)NO)N(S(=O)(=O)c2ccc(Oc3ccccc3)cc2)C1)c1ccc2no[n+]([O-])c2c1`, the result in series [1], in [2], in series [16], in series [5] and in series [7] was Active. Further, the results for the Activity in series [15], in series [18] and in series [19] were 40.48%, “Toxic” and “Tde”, respectively. The IC50 in series [3] turned out to be 7.47 µM; in series [4], 0.162 µM; in [6] it was 7.01 µM; in [8] it was 4.19 µM; in series [9], 0.102 µM; in series [10], 3.56 µM. In addition, the IC50 in [13] turned out to be 3.82 µM; in series [14], 5.1 µM. In addition, the CC50 at 48 h in series [11] came to 32.5 µM. Further, the Nitrite concentration in series [12] was determined as 34.43 µM.
Take `COc1ccc(/C=C/C(=O)N2C[C@@H](NC(=O)c3cccc4no[n+]([O-])c34)C[C@H]2C(=O)NO)cc1OC`: the outcome in [1], in series [2] and in [7] was Active. Besides, the 50% inhibitory concentration (IC50) in [3] came to 17.4 µM; in series [4], 0.524 µM; in [6] it was 16.5 µM; in series [8] it was 23.4 µM; in [9], 0.414 µM; in [10] it was 11.2 µM. Besides, the IC50 in [13] was 14.1 µM; in [14], 25.6 µM. Moreover, in series [5], the outcome was inactive. In series [11], this compound showed a CC50 at 48 h of 42.3 µM. For the same compound, the Nitrite concentration in series [12] stood at 25.51 µM.
